A selection: hits, their analogues and other compounds. The true share with any hit is near 5.8%.
Pf Dd2 inh = P. falciparum Dd2 growth inhibitors, primary screen, SYBR Green fluorescence, single dose replicates; 72 h; hits give low values; hit rate 2.3% among 94,000; activity change, % at 10 µM; in the data active means activity change below about -80%
T cruzi growth = T. cruzi intracellular proliferation inhibitors, primary screen, cell-based, beta-gal Tulahuen parasites, NIH3T3 host, luminescence | T. cruzi beta-gal in NIH3T3, GalScreen luminescence, 90 h | inhibition, % at 8.34 µM | hit rate 5.9% among 77,000;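 active means mean inhibition above about 93%, with at least 55% of replicates each passing it, limit read from the data, passing the limit was not always enough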
IDH1 mut inh = inhibitors of IDH1 R132H reductase, primary screen, biochemical, plate reader, single point; Isocitrate dehydrogenase [NADP] cytoplasmic (Homo sapiens), O75874; inhibition, % at 10 µM; diaphorase/resazurin fluorescence, 60 min; hit rate 0.18% among 70,000; in the data active means inhibition above about 34%;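 further: 0% = DMSO and 100% = no enzyme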
KDM4C inh = inhibitors of GASC-1 (KDM4C) histone demethylase, primary screen, biochemical, single concentration HTS; GST-KDM4C 2-372, H3K9me3 peptide, LANCE TR-FRET; inhibition, % at 12.5 µM; hit rate 0.15% among 96,000; AID 720574, 2013;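 active means mean replicate inhibition above about 25%, with at least 55% of replicates also reaching it, limit read from the data, passing the limit was not always enough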
Target sequence (Q9H3R0 2-372 limits assumed): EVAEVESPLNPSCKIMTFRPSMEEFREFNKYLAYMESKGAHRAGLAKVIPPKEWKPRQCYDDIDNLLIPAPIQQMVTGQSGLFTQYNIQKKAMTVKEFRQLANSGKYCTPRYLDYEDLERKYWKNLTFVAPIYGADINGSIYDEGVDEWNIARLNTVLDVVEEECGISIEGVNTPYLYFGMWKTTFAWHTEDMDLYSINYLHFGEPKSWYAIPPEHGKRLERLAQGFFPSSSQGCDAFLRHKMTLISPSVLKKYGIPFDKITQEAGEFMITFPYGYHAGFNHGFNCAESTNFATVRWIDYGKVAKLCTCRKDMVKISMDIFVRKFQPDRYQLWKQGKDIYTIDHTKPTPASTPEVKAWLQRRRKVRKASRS
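Material: GST-tagged GASC-1 (JMJD2C) catalytic fragment, aa 2-372 / Quantity: enzyme final amount 10 nM / Medium: HEPES buffer, pH 7.5, plus ascorbate / Doses: one test concentration per compound / Incubation: 30 min reaction, 60 min detection, RT / Measured by: LANCE TR-FRET / Read-out: inhibition from TR-FRET ratio decrease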
* marks the source's active call; other numbers are inactive results; . = no result given.

SMILES	Pf Dd2 inh	T cruzi growth	IDH1 mut inh	KDM4C inh
COc1ccc(CCNC(=S)n2cc(C)cn2)cc1OC	.	.	0	.
Cc1ccc(Nc2nc(N)nc(COc3cccc4cccnc34)n2)cc1	.	.	-1	.
Cc1ccc(S(=O)(=O)Nc2ccc3c(c2)C(=O)N([C@H](C)CO)C[C@@H](C)[C@@H](CN(C)S(=O)(=O)c2ccc(C)cc2)OCCCC[C@@H](C)O3)cc1	-79	93	.	-2
CN(C)CC(=O)N1[C@@H]2c3ccc(-c4cccc(F)c4)c(=O)n3C[C@@H]2[C@@H](CO)[C@@H]1C(=O)NC1CCC1	7	65	.	0
C[C@@H]1CN([C@@H](C)CO)C(=O)c2cc(NC(=O)Nc3ccc4c(c3)OCO4)ccc2O[C@@H](C)CCCCO[C@H]1CN(C)Cc1ccc2c(c1)OCO2	-72	95	.	1
C[C@@H]1CN([C@@H](C)CO)C(=O)Cc2cc(NS(=O)(=O)c3ccc(F)cc3)ccc2O[C@@H]1CN(C)Cc1ccccc1	-20	94	.	1
COc1ccc(NC(=O)N2CC(=O)N3[C@@H](CO)[C@H](c4ccc(C#CCC5CCCC5)cc4)[C@@H]3C2)cc1	-90*	.	.	-3
CC(=O)N1CC2(C1)[C@@H](c1ccccc1)[C@@H](CO)N2Cc1ccccc1F	-4	.	.	.
O=C(Cc1ccccc1)N1CC(=O)N2[C@H](CO)[C@H](c3ccc(C#Cc4ccccc4)cc3)[C@H]2C1	-84*	.	.	0
Cn1c(SCC(=O)Nc2cc(Cl)c(Cl)cc2Cl)nnc1-c1ccccc1	.	.	0	.
COc1cc(NC(=O)COc2ccc(Br)cc2)ccc1NC(=O)c1cc2ccccc2o1	.	.	0	.
CN([NH2+][O-])c1cc(O)ccc1O	.	.	69*	.
C[C@H](CO)N1C[C@H](C)[C@H](CN(C)Cc2ccc(C(=O)Nc3ccccc3N)cc2)Oc2ccc(NC(=O)CCC(F)(F)F)cc2C1=O	-81*	86	.	-1
CN(C)c1ccc2c(c1)[C@H]1C[C@H](CC(=O)N3CCCCC3)O[C@@H](CO)[C@H]1O2	7	.	.	30*
N#C[C@H]1[C@@H](c2ccc(C#CC3(O)CCCC3)cc2)[C@@H](CO)N1C(=O)C1CCCCC1	18	93	.	2
O=C(N/N=C/c1ccc(O)c(O)c1O)c1ccccn1	.	.	-1	.
CCCC#Cc1ccc2c(c1)O[C@H](CN(C)C(=O)c1ccccc1F)[C@@H](C)CN([C@@H](C)CO)S2(=O)=O	-79	74	0	-3
CCOc1ccccc1NC(=O)c1ccsc1NC(=O)c1cc2ccccc2oc1=O	.	.	0	.
C[C@@H]1CN([C@H](C)CO)C(=O)c2c(c3ccccc3n2C)-c2ccccc2CO[C@@H]1CN(C)C(=O)Nc1cccc(C(F)(F)F)c1	-84*	.	.	0
C[C@@H]1CN([C@H](C)CO)C(=O)c2cccc(NC(=O)c3nc4ccccc4s3)c2O[C@H]1CN(C)C(=O)Nc1ccc2c(c1)OCO2	-82*	59	.	-1
CS(=O)(=O)N(CC(=O)Nc1ccc(Br)cc1F)c1ccc(F)c(Cl)c1	.	.	0	.
COc1ccc2c3c([nH]c2c1)[C@@H](CO)N(Cc1ccccc1)CC31CCN(C(=O)c2cccnc2)CC1	-90*	.	.	0
COc1ccc2c3c([nH]c2c1)[C@@H](CO)N(C(=O)Nc1ccc(F)cc1)CC31CCN(S(=O)(=O)c2ccc(C)cc2)CC1	-71	.	.	1
COCCNC(=O)C[C@H]1C[C@@H]2c3cc(N(C)C)ccc3O[C@@H]2[C@@H](CO)O1	30	.	-13	46*
CN(C)c1ccc2c(c1)[C@@H]1C[C@@H](CC(=O)NCc3cc(F)ccc3F)O[C@H](CO)[C@@H]1O2	-36	36	-3	5
SMILES	Pf Dd2 inh	T cruzi growth	IDH1 mut inh	KDM4C inh
Cc1nnc(SCC(=O)Nc2ccc(Cl)cc2O)s1	.	.	0	.
COc1ccccc1NC(=O)N1CCCCN2[C@@H](CO)[C@H](c3ccc(C#CC4CCCC4)cc3)[C@@H]2C1	-83*	-3	.	-1
CO[C@@H]1CN(C)C(=O)c2ccc(NC(=O)c3nc4ccccc4s3)cc2OC[C@H](C)N(Cc2cccnc2)C[C@@H]1C	-83*	91	.	2
CCC(=O)N1CCC2(CC1)CN(Cc1cccc(Cl)c1)[C@H](CO)c1c2c2ccc(OC)cc2n1C	-89*	.	.	-1
C[C@@H]1CN([C@H](C)CO)C(=O)c2cccc(NC(=O)c3ccc(-c4nccs4)cc3)c2O[C@@H]1CN(C)Cc1ccc(C(=O)Nc2ccccc2N)cc1	-91*	90	.	-2
COc1ccc(NC(=O)N(C)C[C@H]2Oc3cc(C#CCC(C)C)ccc3S(=O)(=O)N([C@H](C)CO)C[C@H]2C)cc1	-88*	6	0	2
CN1c2ccc(-c3cccc(C#N)c3)cc2[C@@H]2[C@@H](CCN2S(=O)(=O)c2ccccc2F)[C@H]1CO	-57	46	.	0
CCCc1cn(CC[C@H]2CC[C@@H](NS(=O)(=O)c3ccc(-c4ccccc4)cc3)[C@H](CO)O2)nn1	-94*	60	0	0
C[C@@H]1CN([C@@H](C)CO)C(=O)c2cc(NC(=O)c3ccccc3)ccc2O[C@@H](C)CCCCO[C@@H]1CN(C)S(=O)(=O)c1ccc(F)cc1	-81*	.	.	.
COc1ccc(C#Cc2ccc([C@@H]3[C@H](CO)N4CCCCN(C(=O)Nc5cccc(F)c5)C[C@@H]34)cc2)cc1	-84*	62	.	-4
COCC#Cc1cnc2c(c1)C(=O)N([C@H](C)CO)C[C@H](C)[C@@H](CN(C)Cc1ccc(-c3ccccc3)cc1)O2	-68	80	.	0
COc1ccc(C#Cc2ccc3c(c2)O[C@@H](CN(C)C(=O)Nc2cccc(OC)c2)[C@@H](C)CN([C@H](C)CO)S3(=O)=O)cc1	-89*	53	.	-9
Clc1ccc(CSc2nnc(-c3cccs3)n2Cc2ccco2)c(Cl)c1	.	.	-1	.
COCC(=O)Nc1ccc2c(c1)OC[C@H](C)N(Cc1ccncc1)C[C@H](C)[C@@H](OC)CN(C)C2=O	-85*	.	.	0
C[C@H](CO)N1C[C@H](C)[C@@H](CN(C)C(=O)Nc2ccc(C(F)(F)F)cc2)Oc2ccc(NC(=O)Nc3ccccc3)cc2CC1=O	-64	20	1	10
COCC(=O)N1CCC2(CC1)CN(Cc1ccccc1F)[C@H](CO)c1[nH]c3cc(OC)ccc3c12	-89*	.	.	0
C[C@H]1CCCCO[C@@H](CN(C)Cc2ccccc2)[C@@H](C)CN([C@@H](C)CO)C(=O)c2cc(NC(=O)NC3CCCCC3)ccc2O1	-55	-116	5	2
Cn1c(SCC(=O)N2CCc3ccccc32)nnc1-c1ccco1	.	.	0	.
C[C@@H]1CN([C@@H](C)CO)S(=O)(=O)c2ccc(-c3cccc(F)c3)cc2O[C@H]1CN(C)S(C)(=O)=O	-20	62	-4	-1
